Values after ≈ are worked out from the molar mass of the structure shown.
Key:
[1] = Binding affinity to Mycobacterium smegmatis CYP51; set-up: species or system Mycolicibacterium smegmatis
[2] = biological target: T1, Sterol 14-alpha demethylase cyp51A (Neosartorya fumigata (strain ATCC MYA-4609 / Af293 / CBS 101355 / FGSCA1100) (Aspergillus fumigatus), UniProt Q4WNT5); assay: Binding affinity to Aspergillus fumigatus AF293 sterol 14-alpha demethylase isoenzyme A expressed in Escherichia coli
T1 sequence (Q4WNT5 whole entry): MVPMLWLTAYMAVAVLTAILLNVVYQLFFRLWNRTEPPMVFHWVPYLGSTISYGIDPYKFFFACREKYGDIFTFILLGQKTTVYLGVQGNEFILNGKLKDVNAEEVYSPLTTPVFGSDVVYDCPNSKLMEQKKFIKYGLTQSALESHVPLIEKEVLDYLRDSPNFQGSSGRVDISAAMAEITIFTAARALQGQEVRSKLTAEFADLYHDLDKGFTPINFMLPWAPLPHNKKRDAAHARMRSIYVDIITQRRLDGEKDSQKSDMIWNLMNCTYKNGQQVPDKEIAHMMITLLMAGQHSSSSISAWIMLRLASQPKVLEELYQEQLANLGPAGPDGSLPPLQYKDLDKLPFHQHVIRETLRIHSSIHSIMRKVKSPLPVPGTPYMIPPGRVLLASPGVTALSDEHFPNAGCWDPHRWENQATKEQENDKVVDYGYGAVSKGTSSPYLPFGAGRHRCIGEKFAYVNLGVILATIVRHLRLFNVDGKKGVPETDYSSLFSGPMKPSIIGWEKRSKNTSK
Summary of the method: (§1)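 His-tagged CYP51 (Af293 sequence, codon-optimised, E. coli-expressed), cholate-solubilised and Ni-NTA purified, at 1 μM in 0.1 M Tris-HCl pH 8.1 with 25% glycerol. Azole (0.05 mg/ml DMSO stock) titrated in split 4.5 mm cuvettes, with DMSO added to the reference. Difference spectra were read at 500–350 nm. Peak-to-trough change was plotted against concentration. Kd came from Morrison (tight binding), Michaelis-Menten or Hill fits.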

Aspergillus fumigatus [3] = assay: Antimicrobial activity against Aspergillus fumigatus CEA10; format: functional
Aspergillus fumigatus [4] = assay: Antimicrobial activity against sterol 14-alpha demethylase isoenzyme A-deficient Aspergillus fumigatus CEA10; format: functional
[5] = biological target: Lanosterol 14-alpha demethylase (Candida albicans (strain SC5314 / ATCC MYA-2876) (Yeast), UniProt P10613); assay: Binding affinity to Candida albicans CYP51
Sequence of Lanosterol 14-alpha demethylase (P10613 whole entry): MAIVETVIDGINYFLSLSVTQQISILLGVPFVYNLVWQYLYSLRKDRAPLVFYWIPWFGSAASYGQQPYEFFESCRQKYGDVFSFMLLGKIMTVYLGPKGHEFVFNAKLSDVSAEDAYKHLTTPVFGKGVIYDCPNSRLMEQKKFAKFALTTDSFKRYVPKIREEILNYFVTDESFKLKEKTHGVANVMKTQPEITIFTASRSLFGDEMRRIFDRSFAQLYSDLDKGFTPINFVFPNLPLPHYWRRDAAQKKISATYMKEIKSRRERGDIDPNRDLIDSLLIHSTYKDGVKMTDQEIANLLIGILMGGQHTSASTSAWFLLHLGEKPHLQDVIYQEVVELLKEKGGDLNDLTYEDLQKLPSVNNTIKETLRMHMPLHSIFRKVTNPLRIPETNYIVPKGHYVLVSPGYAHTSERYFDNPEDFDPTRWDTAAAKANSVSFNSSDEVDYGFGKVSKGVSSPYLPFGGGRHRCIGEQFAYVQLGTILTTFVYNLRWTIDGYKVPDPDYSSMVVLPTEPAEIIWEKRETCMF

Aspergillus fumigatus [6] = assay: Antimicrobial activity against Aspergillus fumigatus AF293; format: functional
Aspergillus fumigatus [7] = assay: Antimicrobial activity against sterol 14-alpha demethylase isoenzyme B-deficient Aspergillus fumigatus CEA10; format: functional
Aspergillus fumigatus [8] = assay: Antimicrobial activity against Aspergillus fumigatus CM237; format: functional
Aspergillus fumigatus [9] = assay: Antimicrobial activity against sterol 14-alpha demethylase isoenzyme A-deficient Aspergillus fumigatus CM237; format: functional
[10] = biological target: T2, 14-alpha sterol demethylase (Neosartorya fumigata (Aspergillus fumigatus), UniProt Q96W81); assay: Binding affinity to Aspergillus fumigatus AF293 sterol 14-alpha demethylase isoenzyme B expressed in Escherichia coli assessed as tight binding affinity constant; summary of the method: as §1
T2 sequence (Q96W81 whole entry): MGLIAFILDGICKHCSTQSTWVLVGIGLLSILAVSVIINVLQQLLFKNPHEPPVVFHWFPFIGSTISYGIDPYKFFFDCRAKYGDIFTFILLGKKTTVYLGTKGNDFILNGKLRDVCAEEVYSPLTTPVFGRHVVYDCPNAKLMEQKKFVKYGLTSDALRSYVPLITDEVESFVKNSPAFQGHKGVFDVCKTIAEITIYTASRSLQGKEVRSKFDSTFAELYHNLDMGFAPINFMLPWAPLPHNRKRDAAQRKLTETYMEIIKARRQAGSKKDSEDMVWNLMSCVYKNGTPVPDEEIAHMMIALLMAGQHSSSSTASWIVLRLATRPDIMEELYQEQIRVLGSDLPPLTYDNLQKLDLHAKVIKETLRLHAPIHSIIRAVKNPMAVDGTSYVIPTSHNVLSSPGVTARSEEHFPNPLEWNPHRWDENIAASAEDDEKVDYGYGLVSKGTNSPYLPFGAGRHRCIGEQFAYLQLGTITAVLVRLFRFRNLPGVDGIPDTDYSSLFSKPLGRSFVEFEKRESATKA

[11] = biological target: T2, 14-alpha sterol demethylase; assay: Binding affinity to Aspergillus fumigatus AF293 sterol 14-alpha demethylase isoenzyme B expressed in Escherichia coli; summary of the method: as §1

Row | SMILES | Kd [2] [µM] | Kd [10] [µM] | MIC (Aspergillus fumigatus [6]) [µM] | also measured
1 | OC(Cn1cncn1)(Cn1cncn1)c1ccc(F)cc1F [FLUCONAZOLE] | 11.9 | – | – | Kd [1]: 19 µM; MIC (Aspergillus fumigatus [3]; read-out: MIC): > 327 µg/mL; MIC (Aspergillus fumigatus [4]; read-out: MIC): 20 µg/mL; Kd [5]: 0.045 µM; MIC (Aspergillus fumigatus [6]; read-out: MIC): 105 µg/mL; MIC (Aspergillus fumigatus [7]; read-out: MIC): > 327 µg/mL
2 | C[C@@H](c1ncncc1F)[C@](O)(Cn1cncn1)c1ccc(F)cc1F [VORICONAZOLE] | 3.63 | 0.429 | 0.72 | MIC (Aspergillus fumigatus [8]): 1.49 µM (≈ 0.52 µg/mL); MIC (Aspergillus fumigatus [9]): 0.34 µM (≈ 0.119 µg/mL); Kd [11]: 0.423 µM
3 | CCC(C)n1ncn(-c2ccc(N3CCN(c4ccc(OCC5COC(Cn6cncn6)(c6ccc(Cl)cc6Cl)O5)cc4)CC3)cc2)c1=O (centres undefined) [ITRACONAZOLE] | 1.01 | 0.031 | 0.71 | MIC (Aspergillus fumigatus [3]): 0.85 µM; MIC (Aspergillus fumigatus [4]): 0.053 µM; MIC (Aspergillus fumigatus [7]): 0.85 µM
4 | CC[C@@H]([C@H](C)O)n1ncn(-c2ccc(N3CCN(c4ccc(OC[C@@H]5CO[C@@](Cn6cncn6)(c6ccc(F)cc6F)C5)cc4)CC3)cc2)c1=O [POSACONAZOLE] | 2.69 | 0.073 | 0.72 | –
5 | Clc1ccccc1C(c1ccccc1)(c1ccccc1)n1ccnc1 [CLOTRIMAZOLE] | 4.79 | 0.103 | – | –

Reference: ChEMBL document CHEMBL1671727, “Expression, purification, and characterization of Aspergillus fumigatus sterol 14-alpha demethylase (CYP51) isoenzymes A and B” (Antimicrob Agents Chemother, 2010)
